From ChEMBL document CHEMBL2034814, “Synthesis and evaluation of γ-lactam analogs of PGE₂ as EP4 and EP2/EP4 agonists” (Bioorg Med Chem, 2012)

Tests used:
[1] = target: T1, Prostaglandin E2 receptor EP1 subtype (Mus musculus, UniProt P35375); assay: Displacement of [3H]PGE2 from mouse EP1 receptor expressed in CHO cells after 20 mins by scintillation counting; format: cell-based
T1 sequence (P35375 whole entry): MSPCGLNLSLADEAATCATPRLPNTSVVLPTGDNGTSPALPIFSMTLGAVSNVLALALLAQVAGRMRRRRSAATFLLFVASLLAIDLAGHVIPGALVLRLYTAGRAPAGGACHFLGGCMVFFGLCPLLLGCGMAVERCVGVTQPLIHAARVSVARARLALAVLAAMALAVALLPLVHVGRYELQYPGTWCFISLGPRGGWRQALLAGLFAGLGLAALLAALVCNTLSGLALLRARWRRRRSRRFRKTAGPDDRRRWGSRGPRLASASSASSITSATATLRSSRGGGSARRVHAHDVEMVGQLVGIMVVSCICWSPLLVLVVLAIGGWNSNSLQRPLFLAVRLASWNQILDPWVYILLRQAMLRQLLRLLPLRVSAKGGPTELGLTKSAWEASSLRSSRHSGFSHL

[2] = target: Prostaglandin E2 receptor EP2 subtype (Mus musculus, UniProt Q62053); assay: Displacement of [3H]PGE2 from mouse EP2 receptor expressed in CHO cells after 60 mins by scintillation counting; format: cell-based
Prostaglandin E2 receptor EP2 subtype (Mus musculus, UniProt Q62053), sequence (Q62053 whole entry): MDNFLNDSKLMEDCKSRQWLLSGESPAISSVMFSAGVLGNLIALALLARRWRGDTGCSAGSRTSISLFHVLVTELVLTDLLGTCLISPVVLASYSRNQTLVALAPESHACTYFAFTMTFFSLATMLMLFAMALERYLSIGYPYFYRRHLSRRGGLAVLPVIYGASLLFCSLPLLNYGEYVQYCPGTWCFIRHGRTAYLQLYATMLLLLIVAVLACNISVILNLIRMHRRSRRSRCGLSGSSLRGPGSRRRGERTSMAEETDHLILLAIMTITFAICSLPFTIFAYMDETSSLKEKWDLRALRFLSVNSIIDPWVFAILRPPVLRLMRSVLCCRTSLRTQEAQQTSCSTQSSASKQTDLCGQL

[3] = target: T2, Prostaglandin E2 receptor EP3 subtype (Mus musculus, UniProt P30557); assay: Displacement of [3H]PGE2 from mouse EP3 receptor expressed in CHO cells after 60 mins by scintillation counting; format: cell-based
T2 sequence (P30557 whole entry): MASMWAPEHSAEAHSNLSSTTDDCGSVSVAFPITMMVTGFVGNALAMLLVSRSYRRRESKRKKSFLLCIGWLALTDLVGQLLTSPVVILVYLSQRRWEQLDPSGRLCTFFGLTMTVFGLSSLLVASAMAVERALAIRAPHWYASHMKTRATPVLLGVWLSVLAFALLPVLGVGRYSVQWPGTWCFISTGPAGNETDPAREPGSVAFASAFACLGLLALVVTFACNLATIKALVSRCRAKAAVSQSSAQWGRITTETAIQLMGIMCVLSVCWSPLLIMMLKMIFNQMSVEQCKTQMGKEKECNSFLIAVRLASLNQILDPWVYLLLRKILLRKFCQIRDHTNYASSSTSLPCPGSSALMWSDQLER

[4] = target: Prostaglandin E2 receptor EP4 subtype (Mus musculus, UniProt P32240); assay: Displacement of [3H]PGE2 from mouse EP4 receptor expressed in CHO cells after 60 mins by scintillation counting; format: cell-based
Prostaglandin E2 receptor EP4 subtype (Mus musculus, UniProt P32240), sequence (P32240 whole entry): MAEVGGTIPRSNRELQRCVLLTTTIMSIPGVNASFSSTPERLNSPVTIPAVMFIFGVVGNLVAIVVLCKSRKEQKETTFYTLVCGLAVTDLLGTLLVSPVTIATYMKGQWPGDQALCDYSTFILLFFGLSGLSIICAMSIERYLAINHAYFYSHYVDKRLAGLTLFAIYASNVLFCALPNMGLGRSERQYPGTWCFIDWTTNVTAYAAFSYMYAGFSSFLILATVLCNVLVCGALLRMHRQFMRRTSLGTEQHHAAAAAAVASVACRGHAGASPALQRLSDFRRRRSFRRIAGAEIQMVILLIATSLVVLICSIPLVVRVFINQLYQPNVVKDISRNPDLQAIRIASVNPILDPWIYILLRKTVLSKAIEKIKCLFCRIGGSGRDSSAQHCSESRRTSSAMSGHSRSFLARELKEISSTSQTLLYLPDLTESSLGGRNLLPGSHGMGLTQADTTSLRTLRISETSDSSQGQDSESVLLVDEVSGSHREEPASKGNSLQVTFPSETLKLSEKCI

[5] = target: Prostaglandin E2 receptor EP2 subtype (Rattus norvegicus, UniProt Q62928); assay: Agonist activity at rat EP2 receptor expressed in CHO cells assessed as cAMP production after 10 mins by radioimmunoassay; format: functional, cell-based
Prostaglandin E2 receptor EP2 subtype (Rattus norvegicus, UniProt Q62928), sequence (Q62928 whole entry): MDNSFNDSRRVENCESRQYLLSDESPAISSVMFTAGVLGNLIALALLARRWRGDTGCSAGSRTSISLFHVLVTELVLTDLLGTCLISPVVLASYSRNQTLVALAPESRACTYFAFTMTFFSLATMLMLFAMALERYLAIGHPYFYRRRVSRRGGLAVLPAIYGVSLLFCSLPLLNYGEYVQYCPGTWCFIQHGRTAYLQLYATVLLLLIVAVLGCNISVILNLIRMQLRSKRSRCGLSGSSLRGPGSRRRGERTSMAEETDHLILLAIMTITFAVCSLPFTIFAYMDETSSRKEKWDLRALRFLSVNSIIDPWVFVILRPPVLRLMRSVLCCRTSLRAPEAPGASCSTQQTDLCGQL
Method in brief: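 CHO cells expressing rat EP2 receptor, seeded 1 × 10^5 cells/well and grown 2 days; washed, incubated 10 min at 37 °C in MEM with 2 µM diclofenac, then preincubated 10 min in assay medium with 1% BSA. Compound added, 10 min at 37 °C, stopped with ice-cold 10% trichloroacetic acid; cAMP measured by radioimmunoassay.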

[6] = target: Prostaglandin E2 receptor EP4 subtype (Rattus norvegicus, UniProt P43114); assay: Agonist activity at rat EP4 receptor expressed in CHO cells assessed as cAMP production after 10 mins by radioimmunoassay; format: functional, cell-based
Prostaglandin E2 receptor EP4 subtype (Rattus norvegicus, UniProt P43114), sequence (P43114 whole entry): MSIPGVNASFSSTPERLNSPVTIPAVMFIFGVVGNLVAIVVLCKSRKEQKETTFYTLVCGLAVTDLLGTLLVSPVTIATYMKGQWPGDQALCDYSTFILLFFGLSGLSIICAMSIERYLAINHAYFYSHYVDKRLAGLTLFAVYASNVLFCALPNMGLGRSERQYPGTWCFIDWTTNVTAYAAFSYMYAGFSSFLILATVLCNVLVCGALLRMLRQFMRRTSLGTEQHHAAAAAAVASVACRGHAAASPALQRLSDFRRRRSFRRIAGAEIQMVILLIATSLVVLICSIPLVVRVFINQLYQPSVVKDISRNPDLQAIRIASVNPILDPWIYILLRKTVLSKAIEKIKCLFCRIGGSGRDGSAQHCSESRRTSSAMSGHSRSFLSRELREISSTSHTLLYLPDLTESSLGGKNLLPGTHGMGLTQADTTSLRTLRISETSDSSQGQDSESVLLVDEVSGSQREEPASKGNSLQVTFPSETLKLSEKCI

Rattus norvegicus [7] = assay: Induction of bone fracture healing in CrJ:CD(SD)IGS rat assessed as breaking strength of fractured fibulae at 3 ug/kg administered tropically as PLGA microsphere formulation measured after 17 days relative to control; format: functional
Method in brief: (§1)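 Male Sprague–Dawley rats, 8 weeks old. Under sodium pentobarbital (30–50 mg/kg) the left fibula midshaft was exposed and cut. Compound in PLGA microspheres injected topically at the fracture. At 17 days fibulae removed for three-point destructive bending; breaking strength expressed as % of the mean of nonfractured fibulae from intact rats, with vehicle-treated fractured controls.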

Rattus norvegicus [8] = assay: Induction of bone fracture healing in CrJ:CD(SD)IGS rat assessed as breaking strength of fractured fibulae at 10 ug/kg administered tropically as PLGA microsphere formulation measured after 17 days relative to control; format: functional; method in brief: as §1
Rattus norvegicus [9] = assay: Induction of bone fracture healing in CrJ:CD(SD)IGS rat assessed as breaking strength of fractured fibulae at 30 ug/kg administered tropically as PLGA microsphere formulation measured after 17 days relative to control; format: functional; method in brief: as §1
Rattus norvegicus [10] = assay: Induction of bone fracture healing in CrJ:CD(SD)IGS rat assessed as breaking strength of fractured fibulae at 100 ug/kg administered tropically as PLGA microsphere formulation measured after 17 days relative to control; format: functional; method in brief: as §1
Rattus norvegicus [11] = assay: Induction of bone fracture healing in CrJ:CD(SD)IGS rat assessed as breaking strength of fractured fibulae at 300 ug/kg administered tropically as PLGA microsphere formulation measured after 17 days relative to control; format: functional; method in brief: as §1
Rattus norvegicus [12] = assay: Induction of bone fracture healing in CrJ:CD(SD)IGS rat assessed as breaking strength of fractured fibulae administered tropically as PLGA microsphere formulation measured after 17 days relative to control; format: functional, organism-based; method in brief: as §1
[13] = Drug release from PLGA microsphere assessed as compound remaining in microsphere at 100 ug/ml after 7 days; format: physicochemical; details: 168 h
[14] = Drug release from PLGA microsphere assessed as compound remaining in microsphere at 100 ug/ml after 14 days; format: physicochemical; details: 336 h
[15] = Drug release from PLGA microsphere assessed as compound remaining in microsphere at 100 ug/ml after 21 days; format: physicochemical; details: 504 h
[16] = Drug release from PLGA microsphere assessed as compound remaining in microsphere at 100 ug/ml after 28 days; format: physicochemical; details: 672 h
[17] = Drug release from PLGA microsphere assessed as compound remaining in microsphere at 100 ug/ml after 7 days in presence of 5% methanol; format: physicochemical; details: 168 h
[18] = Drug release from PLGA microsphere assessed as compound remaining in microsphere at 100 ug/ml after 14 days in presence of 5% methanol; format: physicochemical; details: 336 h
[19] = Drug release from PLGA microsphere assessed as compound remaining in microsphere at 100 ug/ml after 21 days in presence of 5% methanol; format: physicochemical; details: 504 h
[20] = Drug release from PLGA microsphere assessed as compound remaining in microsphere at 100 ug/ml after 28 days in presence of 5% methanol; format: physicochemical; details: 672 h
Rattus norvegicus [21] = assay: Induction of bone fracture healing in CrJ:CD(SD)IGS rat assessed as breaking strength of fractured fibulae at 1 ug/kg administered tropically as PLGA microsphere formulation measured after 17 days relative to control; format: functional; method in brief: as §1
Rattus norvegicus [22] = assay: Toxicity in CrJ:CD(SD)IGS rat assessed as change in mean blood pressure at 300 ug/kg administered tropically as PLGA microsphere formulation; format: organism-based; details: in vivo, topical_or_ocular, 0.3 mg/kg
Method in brief: (§2)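 Male Sprague–Dawley rats, 7–9 weeks old, anesthetized with urethane (1.5 g/kg, sc); compound given as PLGA microsphere formulation, with heart rate and mean blood pressure monitored.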

Rattus norvegicus [23] = assay: Toxicity in CrJ:CD(SD)IGS rat assessed as change in mean blood pressure at 1000 ug/kg administered tropically as PLGA microsphere formulation; format: organism-based; details: in vivo, topical_or_ocular, 1 mg/kg; method in brief: as §2
Rattus norvegicus [24] = assay: Toxicity in CrJ:CD(SD)IGS rat assessed as change in mean blood pressure at 3000 ug/kg administered tropically as PLGA microsphere formulation; format: organism-based; details: in vivo, topical_or_ocular, 3 mg/kg; method in brief: as §2
Rattus norvegicus [25] = assay: Toxicity in CrJ:CD(SD)IGS rat assessed as change in heart rate at 300 ug/kg, administered tropically as PLGA microsphere formulation; format: organism-based; details: in vivo, topical_or_ocular, 0.3 mg/kg; method in brief: as §2
Rattus norvegicus [26] = assay: Toxicity in CrJ:CD(SD)IGS rat assessed as change in heart rate at 1000 ug/kg, administered tropically as PLGA microsphere formulation; format: organism-based; details: in vivo, topical_or_ocular, 1 mg/kg; method in brief: as §2
Rattus norvegicus [27] = assay: Toxicity in CrJ:CD(SD)IGS rat assessed as change in heart rate at 3000 ug/kg, administered tropically as PLGA microsphere formulation; format: organism-based; details: in vivo, topical_or_ocular, 3 mg/kg; method in brief: as §2

| SMILES | Ki [1] [nM] | Ki [2] [nM] | Ki [3] [nM] | Ki [4] [nM] | EC50 [5] [nM] | EC50 [6] [nM] | Activity (Rattus norvegicus [9]) [%] | Activity (Rattus norvegicus [12]) | further results |
| --- | --- | --- | --- | --- | --- | --- | --- | --- | --- |
| O=C(O)c1csc(SCCN2C(=O)CC[C@@H]2/C=C/[C@@H](O)Cc2cccc(-c3nc4cc(Cl)ccc4o3)c2)n1 | 650 | 67 | > 10000 | 0.2 | > 10000 | 4.9 |  |  |  |
| O=C(O)c1csc(SCCN2C(=O)CC[C@@H]2/C=C/[C@@H](O)Cc2cccc(-c3nc4ccccc4o3)c2)n1 | > 10000 | 28 | > 10000 | 0.12 | 1600 | 2.2 |  |  |  |
| Cc1cc(C)c2oc(-c3cccc(C[C@H](O)/C=C/[C@H]4CCC(=O)N4CCSc4nc(C(=O)O)cs4)c3)nc2c1 | 3200 | 24 | > 10000 | 0.15 | > 10000 | 7.7 |  |  |  |
| Cc1ccc2nc(-c3cccc(C[C@H](O)/C=C/[C@H]4CCC(=O)N4CCSc4nc(C(=O)O)cs4)c3)oc2c1 | 200 | 56 | > 10000 | 0.16 | 3200 | 1.6 | 71.6 | Dose-dependent effect | Activity (Rattus norvegicus [7]): 84.4%; Activity (Rattus norvegicus [8]): 87.1%; Activity (Rattus norvegicus [10]): 124.6%; Activity (Rattus norvegicus [11]): 167.4%; Activity [13]: 100%; Activity [14]: 95%; Activity [15]: 86.6%; Activity [16]: 87.6% |
| Cc1ccc2oc(-c3cccc(C[C@H](O)/C=C/[C@H]4CCC(=O)N4CCSc4nc(C(=O)O)cs4)c3)nc2c1 | 1300 | 21 | > 10000 | 0.21 | > 10000 | 8.8 | 98.1 | Dose-dependent effect | Activity (Rattus norvegicus [7]): 77.7%; Activity (Rattus norvegicus [8]): 87.7%; Activity (Rattus norvegicus [10]): 136%; Activity (Rattus norvegicus [11]): 144.3%; Activity [17]: 99.6%; Activity [18]: 93.1%; Activity [19]: 85.2%; Activity [20]: 79.3% |
| O=C(O)c1csc(SCCN2C(=O)CC[C@@H]2/C=C/[C@@H](O)Cc2cccc(-c3cc4ccccc4o3)c2)n1 | 2700 | 2.1 | 1700 | 0.12 | 1500 | 5.3 | 116.6 | Dose-dependent effect | Activity (Rattus norvegicus [21]): 76.1%; Activity (Rattus norvegicus [7]): 83.3%; Activity (Rattus norvegicus [8]): 104.2%; Activity [13]: 95.7%; Activity [14]: 88.6%; Activity [15]: 80.1%; Activity [16]: 60.8% |
| O=C(O)c1csc(SCCN2C(=O)CC[C@@H]2/C=C/[C@@H](O)Cc2cccc(-c3nc4cc(Cl)ccc4s3)c2)n1 | 680 | 22 | > 10000 | 0.25 | > 10000 | 9.7 |  |  |  |
| Cc1ccc(-c2cccc(C[C@H](O)/C=C/[C@H]3CCC(=O)N3CCSc3nc(C(=O)O)cs3)c2)cc1C | 2500 | 1.5 | > 10000 | 0.35 | 1400 | 21 |  |  |  |
| O=C(O)CCCSCCN1C(=O)CC[C@@H]1/C=C/[C@@H](O)Cc1cccc(-c2cc3ccccc3o2)c1 | > 10000 | 2000 | > 10000 | 0.1 |  | 7 | 95.4 | Dose-dependent effect | Activity (Rattus norvegicus [10]): 136.3%; Activity (Rattus norvegicus [11]): 154%; Activity (Rattus norvegicus [22]): 98.4%; Activity (Rattus norvegicus [23]): 98.2%; Activity (Rattus norvegicus [24]): 97.3%; Activity (Rattus norvegicus [25]): 106.3%; Activity (Rattus norvegicus [26]): 104.6%; Activity (Rattus norvegicus [27]): 111.4%; Activity [13]: 94.8%; Activity [14]: 91.1%; Activity [15]: 83.5%; Activity [16]: 46.3% |
| Cc1cccc2oc(-c3cccc(C[C@H](O)/C=C/[C@H]4CCC(=O)N4CCSc4nc(C(=O)O)cs4)c3)nc12 | 7700 | 22 | > 10000 | 0.21 | 8500 | 28 |  |  |  |
| Cc1ccc(-c2cccc(C[C@H](O)/C=C/[C@H]3CCC(=O)N3CCSc3nc(C(=O)O)cs3)c2)c(C)c1 | 2400 | 23 | > 10000 | 3.5 | > 10000 | 160 |  |  |  |
